{"data": "Published values of several laboratories", "RET": "Proto-oncogene tyrosine-protein kinase receptor Ret (RET, Homo sapiens, UniProt P07949)", "RET M918T": "Proto-oncogene tyrosine-protein kinase receptor Ret (RET, Homo sapiens, UniProt P07949, M918T)", "RET V804L": "Proto-oncogene tyrosine-protein kinase receptor Ret (RET, Homo sapiens, UniProt P07949, V804L)", "RET V804M": "Proto-oncogene tyrosine-protein kinase receptor Ret (RET, Homo sapiens, UniProt P07949, V804M)", "note": "Lines come from different studies, so protocols differ."}
{"SMILES": "Cc1ccc(-c2nn3c(=O)cc(CNC(=O)Nc4ccc(C)c(Cl)c4)nc3s2)cc1", "target": "RET", "effect on": "enzyme activity", "mode": "inhibitor", "method": "radiometric", "concentration": "0.1 µM", "quantity": "remaining activity", "result": "116%"}
{"SMILES": "CN(CCCC(F)(F)F)c1nccc(-c2cnn3ncccc23)n1", "target": "RET M918T", "effect on": "binding", "concentration": "1 µM", "quantity": "remaining binding", "result": "99%"}
{"SMILES": "O=C(N1CCS(=O)(=O)CC1)N1C[C@H](c2ccc(OC(F)(F)F)cc2)C[C@H](c2nc(C3CC3)no2)C1", "target": "RET V804L", "effect on": "cell-free assay", "method": "competition with immobilised ligand", "concentration": "1 µM", "quantity": "remaining binding", "result": "99%"}
{"SMILES": "COc1cc(NC(=O)Nc2cccc(Br)c2)cc2sc(NC(=O)c3ccccc3)nc12", "target": "RET", "effect on": "enzyme activity", "mode": "inhibitor", "method": "radiometric", "concentration": "0.1 µM", "quantity": "remaining activity", "result": "153%"}
{"SMILES": "COc1cc(-c2cc(-c3ccc(N4CCNCC4)cc3)cnc2N)cc(OC)c1OC", "target": "Proto-oncogene tyrosine-protein kinase receptor Ret (RET, Homo sapiens, UniProt P07949, Y791F)", "effect on": "enzyme activity", "mode": "inhibitor", "concentration": "1 µM", "quantity": "inhibition", "result": "13%"}
{"SMILES": "CS(=O)(=O)CCNCc1ccc(-c2ccc3ncnc(Nc4ccc(OCc5cccc(F)c5)c(Cl)c4)c3c2)o1", "target": "RET", "effect on": "cell-free assay", "concentration": "0.5 µM", "quantity": "remaining signal", "result": "99.8%"}
{"SMILES": "CC(=O)c1cccc(NC(=O)Cc2csc(NC(=O)Nc3cccc(Cl)c3)n2)c1", "target": "RET", "effect on": "enzyme activity", "mode": "inhibitor", "method": "radiometric", "concentration": "10 µM", "quantity": "remaining activity", "result": "92.6%"}
{"SMILES": "Nc1ncnc2occ(-c3ccc(NC(=O)Nc4cc(C(F)(F)F)ccc4F)cc3)c12", "target": "RET M918T", "effect on": "cell-free assay", "concentration": "20 µM", "quantity": "remaining signal", "result": "0%"}
{"SMILES": "CC(=O)Nc1cccc2c1CCN(C(=O)CCNC(=O)c1ccsc1)C2", "target": "RET", "effect on": "enzyme activity", "mode": "inhibitor", "method": "radiometric", "concentration": "10 µM", "quantity": "remaining activity", "result": "90.8%"}
{"SMILES": "O=S(=O)(NC1CCC(c2cc(F)ccc2F)(S(=O)(=O)c2ccc(Cl)cc2)CC1)C(F)(F)F (stereo not shown)", "target": "RET V804M", "effect on": "cell-free assay", "method": "competition with immobilised ligand", "concentration": "1 µM", "quantity": "remaining binding", "result": "100%"}
{"SMILES": "COc1ccc(CN2C3CC2CN(c2ccc(-c4cc(OCC(C)(C)O)cn5ncc(C#N)c45)cn2)C3)cn1", "target": "Proto-oncogene tyrosine-protein kinase receptor Ret (RET, Homo sapiens, UniProt P07949, L760A)", "effect on": "thermal stability", "method": "DSF", "concentration": "10 µM", "quantity": "ΔTm", "result": "8.7 °C"}
{"SMILES": "COc1cc2ncnc(Nc3ccc(Oc4ccccc4)c(C)c3C)c2cc1OC", "target": "RET", "effect on": "enzyme activity", "mode": "inhibitor", "concentration": "1 µM", "quantity": "inhibition", "result": "17%"}
{"SMILES": "O=C(NS(=O)(=O)c1ccc(NCC2CCOCC2)c([N+](=O)[O-])c1)c1ccc(N2CCN(Cc3ccc(C(F)(F)F)cc3-c3ccc(Cl)cc3)CC2)cc1Oc1cnc2[nH]ccc2c1", "target": "RET V804M", "effect on": "cell-free assay", "method": "competition with immobilised ligand", "concentration": "1 µM", "quantity": "remaining binding", "result": "100%"}
{"SMILES": "C=CC(=O)Nc1cc(Nc2nccc(Nc3cc(Cl)c(F)cc3C(C)(C)O)n2)c(OC)cc1N1CC[C@@H](N(C)C)C1", "target": "RET V804M", "effect on": "enzyme activity", "mode": "inhibitor", "concentration": "1 µM", "quantity": "inhibition", "result": "-6%"}
{"SMILES": "Cc1ccc(Nc2nccc(N(C)c3ccc4c(C)n(C)nc4c3)n2)cc1S(N)(=O)=O", "target": "RET", "effect on": "cell-free assay", "concentration": "0.5 µM", "quantity": "remaining signal", "result": "25.7%"}
{"SMILES": "CC(=O)OCc1cnc(C)c2oc(=Nc3ccc(F)cc3)c(C(=O)Nc3ccc4c(c3)OCO4)cc12", "target": "RET", "effect on": "enzyme activity", "mode": "inhibitor", "method": "radiometric", "concentration": "0.1 µM", "quantity": "remaining activity", "result": "121%"}
{"SMILES": "c1cnn2ncc(-c3ccnc(N4CCC45COC5)n3)c2c1", "target": "RET M918T", "effect on": "binding", "concentration": "1 µM", "quantity": "remaining binding", "result": "97%"}
{"SMILES": "CCc1ccccc1C(=O)Nc1n[nH]c2c(C)c(F)c(C3C(C#N)=C(C)N(C)C(C)=C3C#N)cc12", "target": "RET M918T", "effect on": "cell-free assay", "method": "competition with immobilised ligand", "concentration": "1 µM", "quantity": "remaining binding", "result": "64%"}
{"SMILES": "CC/C(=N\\NC(=O)NCc1cccc(O)c1)c1ccc(O)c(C)c1O", "target": "Proto-oncogene tyrosine-protein kinase receptor Ret (RET, Homo sapiens, UniProt P07949, G691S)", "effect on": "enzyme activity", "mode": "inhibitor", "concentration": "0.1 µM", "quantity": "inhibition", "result": "5.6%"}
{"SMILES": "COc1ccc2c(c1)O[C@H](c1ccc(OC)c(OC)c1)C[C@@H]2NC(=O)C1(c2ccc3c(c2)OC(F)(F)O3)CC1", "target": "RET V804M", "effect on": "cell-free assay", "method": "competition with immobilised ligand", "concentration": "1 µM", "quantity": "remaining binding", "result": "100%"}
{"SMILES": "CN(C)c1nccc(-c2cnn3ncccc23)n1", "target": "RET M918T", "effect on": "binding", "concentration": "1 µM", "quantity": "remaining binding", "result": "97%"}
{"SMILES": "CO[C@]1(C(=O)N[C@@H](C)c2ccc(-n3cc(F)cn3)nc2)CC[C@H](c2nc(C)cc(Nc3cc(C)[nH]n3)n2)CC1", "target": "RET V804M", "effect on": "thermal stability", "method": "DSF", "concentration": "10 µM", "quantity": "ΔTm", "result": "8.7 °C"}
{"SMILES": "C[C@@H]1CN(c2cc(-c3nn(C)c4ccc(OC5(C)CC5)cc34)ncn2)C[C@H](C)O1", "target": "RET V804M", "effect on": "cell-free assay", "method": "competition with immobilised ligand", "concentration": "1 µM", "quantity": "remaining binding", "result": "100%"}
{"SMILES": "N[C@H]1CCN(c2nccc(-c3cnn4ncccc34)n2)C1", "target": "RET", "effect on": "binding", "concentration": "1 µM", "quantity": "remaining binding", "result": "51%"}
{"SMILES": "Cc1ccc(NC(=O)Nc2ccc(Nc3cc(-n4ccnc4)nc(C)n3)cc2)c(C)c1", "target": "RET", "effect on": "enzyme activity", "mode": "inhibitor", "method": "radiometric", "concentration": "10 µM", "quantity": "remaining activity", "result": "68.1%"}
{"SMILES": "CN(C)c1ncc(F)c(-c2cnn3ncccc23)n1", "target": "RET", "effect on": "binding", "concentration": "1 µM", "quantity": "remaining binding", "result": "97%"}
{"SMILES": "Cc1cc(NC(=O)c2cccc3cc(-c4cccc5[nH]nc(N)c45)ccc23)ccc1F", "target": "RET", "effect on": "enzyme activity", "mode": "inhibitor", "concentration": "0.1 µM", "quantity": "activity vs control", "result": "37%"}
{"SMILES": "COc1cccc(CNC(=O)c2nc3scc(COCc4ccc(C(=O)O)cc4)c3c(=O)[nH]2)c1", "target": "RET V804M", "effect on": "cell-free assay", "method": "competition with immobilised ligand", "concentration": "1 µM", "quantity": "remaining binding", "result": "95.3%"}
{"SMILES": "C[C@@H]1CCN(C(=O)CC#N)C[C@@H]1N(C)c1ncnc2[nH]ccc12", "target": "RET", "effect on": "cell-free assay", "concentration": "0.5 µM", "quantity": "remaining signal", "result": "92.4%"}
{"SMILES": "Cc1ccc(NC(=O)Nc2cc3c(cc2Oc2ccccc2)n(C)c(=O)n3C)cc1C", "target": "RET", "effect on": "enzyme activity", "mode": "inhibitor", "method": "radiometric", "concentration": "10 µM", "quantity": "remaining activity", "result": "128%"}
{"SMILES": "C[C@@H]1CCN(c2nccc(-c3cnn4ncccc34)n2)C1", "target": "RET M918T", "effect on": "binding", "concentration": "1 µM", "quantity": "remaining binding", "result": "100%"}
{"SMILES": "O=C(COc1ccc(Cl)cc1C(=O)Nc1ccccc1)Nc1cc(Cl)ccc1-n1cncn1", "target": "RET", "effect on": "enzyme activity", "mode": "inhibitor", "method": "radiometric", "concentration": "0.1 µM", "quantity": "remaining activity", "result": "107%"}
{"SMILES": "CCCOc1ccc(OC)c(F)c1C(=O)c1ccc(C(=O)N[C@@H]2CNC[C@H]2NC(=O)c2ccc3[nH]ncc3c2)cc1", "target": "RET V804L", "effect on": "enzyme activity", "mode": "inhibitor", "concentration": "10 µM", "quantity": "remaining activity", "result": "8%"}
{"SMILES": "CS(=O)(=O)N1CCCC(NC(=O)[C@H](CCC2CCCCC2)NC(=O)c2ccc(CNC(=O)c3cnc4ccccn34)cc2)C1 (stereo partly shown)", "target": "RET M918T", "effect on": "cell-free assay", "method": "competition with immobilised ligand", "concentration": "0.1 µM", "quantity": "remaining binding", "result": "93%"}
{"SMILES": "CC1CCCN1c1nccc(-c2cnn3ncccc23)n1 (stereo not shown)", "target": "RET V804L", "effect on": "binding", "concentration": "1 µM", "quantity": "remaining binding", "result": "85%"}
{"SMILES": "Cc1ccc(C(=O)Nc2ccc(CN3CCN(C)CC3)c(C(F)(F)F)c2)cc1C#Cc1cnc2cccnn12", "target": "RET V804L", "effect on": "enzyme activity", "concentration": "23.5 nM", "quantity": "remaining activity", "result": "17%"}
{"SMILES": "N#CCCc1ccc2c(c1)-c1[nH]c3ccc([N+](=O)[O-])cc3c1CC(=O)N2", "target": "RET", "effect on": "cell-free assay", "concentration": "0.5 µM", "quantity": "remaining signal", "result": "80.8%"}
